According to ChEMBL document CHEMBL4339192, “De Novo Designed Amphipathic α-Helical Antimicrobial Peptides Incorporating Dab and Dap Residues on the Polar Face To Treat the Gram-Negative Pathogen, Acinetobacter baumannii” (J Med Chem, 2019):
Where a SMILES comes first, the peptide text is derived from it. [ ]: non-standard residue; d: D form. Dap = NC[C@H](N)C(=O)O

Key:
[1] = Therapeutic index, ratio of HC50 for human RBC to MIC for polymyxin B/colistin-resistant Acinetobacter baumannii M89941; type: toxicity; conditions: human red blood cells, read-out: TI
Procedure, shortened: (§1)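 T.I. = HC50/MIC. For HC50, peptide (quantified by amino acid analysis) was two-fold serially diluted over 12 concentrations up to 1000 μg/mL. It was incubated with 1% fresh human erythrocytes in PBS, pH 7.4, for 18 h at 37 °C. After 800g centrifugation, hemoglobin was read at 570 nm against water (100%) and no-peptide (0%) controls. HC50 came from a lysis-versus-concentration plot, average of 3 replicates.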

[2] = Hemolytic activity against human RBC measured after 18 hrs by spectrophotometric method; type: ADME, cell-based, Erythrocyte; conditions: human red blood cells (erythrocytes)
Procedure, shortened: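 Peptide (amount by amino acid analysis), two-fold serial dilutions at 12 concentrations up to 1000 μg/mL, with 1% human erythrocytes in PBS pH 7.4, 37 °C, 18 h. Unlysed cells removed by centrifugation (800g); hemoglobin read at 570 nm. Water-lysed cells = 100%, no-peptide cells = 0%. HC50 from plot of % lysis vs concentration (μM), average of 3 replicates.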

Acinetobacter baumannii [3] = assay: Antibacterial activity against Acinetobacter baumannii isolate 964304 measured after 24 hrs by microtiter dilution method; type: functional; conditions: isolate 964304, 24 h
Procedure, shortened: (§2)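 Broth microdilution in Mueller-Hinton (MH) medium. […] Plates were incubated 24 h at 37 °C. MIC was the lowest peptide concentration that inhibited growth, based on three sets of replicates.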

Acinetobacter baumannii [4] = assay: Antibacterial activity against Acinetobacter baumannii isolate 961997 measured after 24 hrs by microtiter dilution method; type: functional; conditions: isolate 961997, 24 h; procedure, shortened: as §2
Acinetobacter baumannii [5] = assay: Antibacterial activity against Acinetobacter baumannii isolate 981650 measured after 24 hrs by microtiter dilution method; type: functional; conditions: isolate 981650, 24 h; procedure, shortened: as §2
Acinetobacter baumannii [6] = assay: Antibacterial activity against Acinetobacter baumannii isolate 1010282 measured after 24 hrs by microtiter dilution method; type: functional; conditions: isolate 1010282, 24 h; procedure, shortened: as §2
Acinetobacter baumannii [7] = assay: Antibacterial activity against Acinetobacter baumannii 649 measured after 24 hrs by microtiter dilution method; type: functional; conditions: Acinetobacter baumannii, 649, 24 h; procedure, shortened: as §2
Acinetobacter baumannii [8] = assay: Antibacterial activity against Acinetobacter baumannii isolate 968886 measured after 24 hrs by microtiter dilution method; type: functional; conditions: isolate 968886, 24 h; procedure, shortened: as §2
Acinetobacter baumannii [9] = assay: Antibacterial activity against Acinetobacter baumannii isolate 1018887 measured after 24 hrs by microtiter dilution method; type: functional; conditions: isolate 1018887, 24 h; procedure, shortened: as §2
Acinetobacter baumannii [10] = assay: Antibacterial activity against Acinetobacter baumannii isolate 1001611 measured after 24 hrs by microtiter dilution method; type: functional; conditions: isolate 1001611, 24 h; procedure, shortened: as §2
Acinetobacter baumannii [11] = assay: Antibacterial activity against Acinetobacter baumannii isolate 1007660 measured after 24 hrs by microtiter dilution method; type: functional; conditions: isolate 1007660, 24 h; procedure, shortened: as §2
Acinetobacter baumannii [12] = assay: Antibacterial activity against polymyxin B/colistin-resistant Acinetobacter baumannii M89949 measured after 24 hrs by microtiter dilution method; type: functional; conditions: M89949, 24 h; procedure, shortened: as §2
Acinetobacter baumannii [13] = assay: Antibacterial activity against Acinetobacter baumannii isolate 9383370 measured after 24 hrs by microtiter dilution method; type: functional; conditions: isolate 9383370, 24 h; procedure, shortened: as §2
Acinetobacter baumannii [14] = assay: Antibacterial activity against Acinetobacter baumannii isolate 965463 measured after 24 hrs by microtiter dilution method; type: functional; conditions: isolate 965463, 24 h; procedure, shortened: as §2
Acinetobacter baumannii [15] = assay: Antibacterial activity against Acinetobacter baumannii isolate 963659 measured after 24 hrs by microtiter dilution method; type: functional; conditions: isolate 963659, 24 h; procedure, shortened: as §2
Acinetobacter baumannii [16] = assay: Antibacterial activity against Acinetobacter baumannii isolate 1035794 measured after 24 hrs by microtiter dilution method; type: functional; conditions: isolate 1035794, 24 h; procedure, shortened: as §2
[17] = Therapeutic index, ratio of HC50 for human RBC to MIC for polymyxin B/colistin-resistant Acinetobacter baumannii M89955; type: toxicity; conditions: human red blood cells, read-out: TI; procedure, shortened: as §1
Acinetobacter baumannii [18] = assay: Antibacterial activity against Acinetobacter baumannii 649 measured after 24 hrs in presence of 25% human serum by microtiter dilution method; type: functional; conditions: Acinetobacter baumannii, 649, 24 h
Procedure, shortened: (§3)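 Blood strain 649 was tested by MH broth microdilution with and without 25% (v/v) human serum added to the medium. The test used a final inoculum of 5 × 10^5 cfu/mL and incubation at 37 °C. The ratio is the MIC in serum over the MIC in MH alone.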

[19] = Therapeutic index, ratio of HC50 for human RBC to MIC for polymyxin B/colistin-resistant Acinetobacter baumannii M89963; type: toxicity; conditions: human red blood cells, read-out: TI; procedure, shortened: as §1
[20] = Therapeutic index, ratio of HC50 for human RBC to MIC for polymyxin B/colistin-resistant Acinetobacter baumannii M89951; type: toxicity; conditions: human red blood cells, read-out: TI; procedure, shortened: as §1
[21] = Therapeutic index, ratio of HC50 for human RBC to MIC for polymyxin B/colistin-resistant Acinetobacter baumannii M89952; type: toxicity; conditions: human red blood cells, read-out: TI; procedure, shortened: as §1
[22] = Therapeutic index, ratio of HC50 for human RBC to MIC for polymyxin B/colistin-resistant Acinetobacter baumannii M89949; type: toxicity; conditions: human red blood cells, read-out: TI; procedure, shortened: as §1
Acinetobacter baumannii [23] = assay: Antibacterial activity against polymyxin B/colistin-resistant Acinetobacter baumannii M89963 measured after 24 hrs by microtiter dilution method; type: functional; conditions: M89963, 24 h; procedure, shortened: as §2
Acinetobacter baumannii [24] = assay: Antibacterial activity against Acinetobacter baumannii isolate 963618 measured after 24 hrs by microtiter dilution method; type: functional; conditions: isolate 963618, 24 h; procedure, shortened: as §2
Acinetobacter baumannii [25] = assay: Antibacterial activity against Acinetobacter baumannii isolate 1021371 measured after 24 hrs by microtiter dilution method; type: functional; conditions: isolate 1021371, 24 h; procedure, shortened: as §2
Acinetobacter baumannii [26] = assay: Antibacterial activity against Acinetobacter baumannii isolate 1035166 measured after 24 hrs by microtiter dilution method; type: functional; conditions: isolate 1035166, 24 h; procedure, shortened: as §2
Acinetobacter baumannii [27] = assay: Antibacterial activity against polymyxin B/colistin-resistant Acinetobacter baumannii M89953 measured after 24 hrs by microtiter dilution method; type: functional; conditions: M89953, 24 h; procedure, shortened: as §2
Acinetobacter baumannii [28] = assay: Antibacterial activity against polymyxin B/colistin-resistant Acinetobacter baumannii M89955 measured after 24 hrs by microtiter dilution method; type: functional; conditions: M89955, 24 h; procedure, shortened: as §2
Acinetobacter baumannii [29] = assay: Antibacterial activity against polymyxin B/colistin-resistant Acinetobacter baumannii M89952 measured after 24 hrs by microtiter dilution method; type: functional; conditions: M89952, 24 h; procedure, shortened: as §2
Acinetobacter baumannii [30] = assay: Ratio of MIC for Acinetobacter baumannii 649 measured in presence of 25% human serum to MIC for Acinetobacter baumannii 649 in absence of 25% human serum; type: functional; procedure, shortened: as §3
Acinetobacter baumannii [31] = assay: Antibacterial activity against Acinetobacter baumannii isolate 1017395 measured after 24 hrs by microtiter dilution method; type: functional; conditions: isolate 1017395, 24 h; procedure, shortened: as §2
Acinetobacter baumannii [32] = assay: Antibacterial activity against polymyxin B/colistin-resistant Acinetobacter baumannii M89951 measured after 24 hrs by microtiter dilution method; type: functional; conditions: M89951, 24 h; procedure, shortened: as §2
Acinetobacter baumannii [33] = assay: Antibacterial activity against Acinetobacter baumannii isolate 952654 measured after 24 hrs by microtiter dilution method; type: functional; conditions: isolate 952654, 24 h; procedure, shortened: as §2
Acinetobacter baumannii [34] = assay: Antibacterial activity against Acinetobacter baumannii isolate 1002956 measured after 24 hrs by microtiter dilution method; type: functional; conditions: isolate 1002956, 24 h; procedure, shortened: as §2
Acinetobacter baumannii [35] = assay: Antibacterial activity against Acinetobacter baumannii isolate 1010245 measured after 24 hrs by microtiter dilution method; type: functional; conditions: isolate 1010245, 24 h; procedure, shortened: as §2
[36] = Therapeutic index, ratio of HC50 for human RBC to MIC for polymyxin B/colistin-resistant Acinetobacter baumannii M89953; type: toxicity; conditions: human red blood cells, read-out: TI; procedure, shortened: as §1
Acinetobacter baumannii [37] = assay: Antibacterial activity against polymyxin B/colistin-resistant Acinetobacter baumannii M89941 measured after 24 hrs by microtiter dilution method; type: functional; conditions: M89941, 24 h; procedure, shortened: as §2
Acinetobacter baumannii [38] = assay: Antibacterial activity against Acinetobacter baumannii isolate 977751 measured after 24 hrs by microtiter dilution method; type: functional; conditions: isolate 977751, 24 h; procedure, shortened: as §2

CC(=O)N[C@H](CCCCN)C(=O)N[C@H](CC(C)C)C(=O)N[C@@H](CN)C(=O)N[C@H](CO)C(=O)N[C@H](CC(C)C)C(=O)N[C@H](CC(C)C)C(=O)N[C@@H](CN)C(=O)N[C@@H](C(=O)N[C@H](CC(C)C)C(=O)N[C@H](CO)C(=O)N[C@@H](CN)C(=O)N[C@H](C)C(=O)N[C@H](C)C(=O)N[C@H](C)C(=O)N[C@H](C)C(=O)N[C@H](C)C(=O)N[C@H](CC(C)C)C(=O)N[C@@H](CN)C(=O)N[C@@H](C(=O)N[C@H](CC(C)C)C(=O)N[C@H](CC(C)C)C(=O)N[C@@H](CN)C(=O)N[C@H](C)C(=O)N[C@H](CC(C)C)C(=O)N[C@H](CO)C(=O)N[C@@H](CN)C(N)=O)[C@H](C)O)[C@H](C)O (Ac-[dK][dL][Dap][dS][dL][dL][Dap][dT][dL][dS][Dap][dA][dA][dA][dA][dA][dL][Dap][dT][dL][dL][Dap][dA][dL][dS][Dap]-NH2)
2900 nM: HC50 at 18 h [2]
12.5 µM: MIC (Acinetobacter baumannii [18])
3.2 µM: MIC (Acinetobacter baumannii [3]) | MIC (Acinetobacter baumannii [4]) | MIC (Acinetobacter baumannii [9]) | MIC (Acinetobacter baumannii [11]) | MIC (Acinetobacter baumannii [14]) | MIC (Acinetobacter baumannii [15]) | MIC (Acinetobacter baumannii [26]) | MIC (Acinetobacter baumannii [31])
0.8 µM: MIC (Acinetobacter baumannii [7]) | MIC (Acinetobacter baumannii [12]) | MIC (Acinetobacter baumannii [25]) | MIC (Acinetobacter baumannii [32]) | MIC (Acinetobacter baumannii [35]) | MIC (Acinetobacter baumannii [38])
6.4 µM: MIC (Acinetobacter baumannii [33])
4 - 16: Ratio (Acinetobacter baumannii [30])
2.2: selectivity ratio [1] | selectivity ratio [17] | selectivity ratio [19] | selectivity ratio [20] | selectivity ratio [21] | selectivity ratio [22] | selectivity ratio [36]
1.6 µM: MIC (Acinetobacter baumannii [5]) | MIC (Acinetobacter baumannii [6]) | MIC (Acinetobacter baumannii [8]) | MIC (Acinetobacter baumannii [10]) | MIC (Acinetobacter baumannii [13]) | MIC (Acinetobacter baumannii [16]) | MIC (Acinetobacter baumannii [23]) | MIC (Acinetobacter baumannii [24]) | MIC (Acinetobacter baumannii [27]) | MIC (Acinetobacter baumannii [28]) | MIC (Acinetobacter baumannii [29]) | MIC (Acinetobacter baumannii [34]) | MIC (Acinetobacter baumannii [37])
